Most compounds without a hit are left out; they make up all but 6.7% or so of the library.
CSC inhib – cancer stem cell viability inhibitors, primary screen, luminescence; cancer stem cell-like cells viability; AID 2717, 2010; inhibition, % at 7.5 µM; actives 1.1% (n = 300,000); in the data active = inhibition above about 75%; tested in HMLE shEcad cells
T cruzi repl – inhibitors of intracellular T. cruzi growth, primary screen, luminescence, NIH3T3 host cells | T. cruzi beta-gal in NIH3T3, 90 h | inhibition, % (no concentration beside the values) | actives 1.4% (n = 300,000);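 active = mean inhibition across valid replicates above about 55%, limit read from the data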;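 also: signal also drops with host cell toxicity which is not excluded here; 0% = plate median of DMSO wells and 100% = zero luminescence signal; higher percent means less beta-gal luminescence so fewer parasites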
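Test system: β-gal T. cruzi (Tulahuen C4) inside NIH/3T3 cells / Quantity: 5,000 cells/well / Measured by: luminescence from GalScreen with 0.05% NP40, read after 60 min / Medium: DMEM plus 2% FBS / Measure: parasite load inhibition, % / Reagent: Tulahuen C4 trypomastigotes, 5000/well / Schedule: co-culture of at least 90 h after 3 h attachment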
PREPL inh – PREPL enzyme inhibitors, primary screen, biochemical, fluorescence polarization | Prolyl endopeptidase-like (Homo sapiens), Q4J6C6 | recombinant PREPL, fluorescence polarization activity-based probe | inhibition, % at 5.96 µM | actives 0.68% (n = 320,000); in the data active = inhibition above about 43%;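 also: 0% = enzyme with DMSO and 100% = wells lacking enzyme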
Target sequence (Q4J6C6 whole entry, looked up): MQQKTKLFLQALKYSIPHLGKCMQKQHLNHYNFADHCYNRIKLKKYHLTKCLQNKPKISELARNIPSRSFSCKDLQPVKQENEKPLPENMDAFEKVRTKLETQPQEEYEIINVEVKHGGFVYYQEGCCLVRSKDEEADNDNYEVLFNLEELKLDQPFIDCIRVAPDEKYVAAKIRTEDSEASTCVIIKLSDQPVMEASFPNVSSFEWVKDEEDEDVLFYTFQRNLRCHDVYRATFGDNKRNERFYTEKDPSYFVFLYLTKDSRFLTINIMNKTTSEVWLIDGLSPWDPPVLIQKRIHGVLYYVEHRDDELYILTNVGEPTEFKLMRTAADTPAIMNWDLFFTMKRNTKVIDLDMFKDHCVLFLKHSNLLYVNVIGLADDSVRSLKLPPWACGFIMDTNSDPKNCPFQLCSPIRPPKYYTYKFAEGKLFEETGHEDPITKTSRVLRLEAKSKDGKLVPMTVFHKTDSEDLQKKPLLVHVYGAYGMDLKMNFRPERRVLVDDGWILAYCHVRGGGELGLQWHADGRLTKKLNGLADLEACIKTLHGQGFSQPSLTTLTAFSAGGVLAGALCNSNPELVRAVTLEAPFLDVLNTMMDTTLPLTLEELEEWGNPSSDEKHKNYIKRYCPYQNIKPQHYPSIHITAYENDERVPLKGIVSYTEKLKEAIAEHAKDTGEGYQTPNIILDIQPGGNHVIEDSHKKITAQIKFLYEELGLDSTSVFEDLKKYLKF
GRIN3A LBD mod – binders of NR3A ligand-binding domain, primary screen, biophysical, differential scanning fluorimetry, uHTS; actives 2.5% (n = 340,000); Tm shift relative to glycine control, % at 25 µM; NR3A LBD differential scanning fluorimetry, Tm shift; 0% = protein alone, 100% = glycine-bound protein; AID 1259313, 2017; Glutamate receptor ionotropic, NMDA 3A (GRIN3A) ligand-binding domain;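 active = melting temperature shift of at least 10% of the positive control shift, at one fixed dose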
Beta cell apopt – inhibitors of cytokine-induced beta cell apoptosis, primary screen, luminescence; INS-1E cytokine-induced death, ATP luminescence, 48 h; percent of positive-control rescue, neutral wells zero; protection from apoptosis, % (no concentration beside the values); actives 0.8% (n = 300,000); AID 435005, 2010;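 active = Every replicate reaches about 75%, or at least half do and their mean reaches it too, limit read from the data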;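 also: 0% = cytokine-treated negative control wells and 100% = positive control rescue; higher means more ATP so stronger rescue from cytokine killing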
CHOP inhibitor – inhibitors of CHOP promoter induction, primary screen, cell-based, unfolded protein response, luciferase reporter; actives 3.8% (n = 220,000); inhibition, % at 10 µM; AID 2732, 2010; CHO-K1 CHOP-promoter luciferase, tunicamycin-induced, 15-18 h;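 active = compounds that reduced the stress-induced luciferase reporter signal by more than about 70% of percent inhibition, limit read from the data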;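 also: 0% = tunicamycin plus vehicle and 100% = wells without tunicamycin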
Active calls of the source: *.

`Cc1cc(=O)oc2cc(OCC(=O)N3CCN(Cc4ccc5c(c4)OCO5)CC3)ccc12` gave CSC inhib 18, T cruzi repl 13, PREPL inh 0 and GRIN3A LBD mod 0.
C[C@]12CC[C@@H](O)CC1=CC(=O)C1C2CC[C@]2(C)C(=O)CCC12 (stereo not given in full) was read as CSC inhib 0, PREPL inh 14, GRIN3A LBD mod 11* and Beta cell apopt -6.
Screening Cc1ccccc1-[n+]1c(-c2ccccc2)cc(-c2ccccc2)cc1-c1ccccc1 returned CSC inhib 27, T cruzi repl 41, PREPL inh 27, GRIN3A LBD mod -6 and Beta cell apopt 100*.
`CNc1cc(Cl)c2nonc2c1[N+](=O)[O-]` gave T cruzi repl 42, GRIN3A LBD mod 2 and CHOP inhibitor 107*.
Oc1c(Br)cc(Br)cc1Br was read as CSC inhib -10, PREPL inh 12, GRIN3A LBD mod 3 and Beta cell apopt -1.
CC(C)[C@]12O[C@H]1[C@@H]1O[C@]13[C@]1(O[C@H]1C[C@H]1C4=C(CC[C@@]13C)C(=O)OC4)[C@@H]2O was read as CSC inhib 9, T cruzi repl inconclusive, PREPL inh -6, Beta cell apopt -5 and CHOP inhibitor 103*.
`O=C(N/N=C/c1c(O)n(CCC2=CCCCC2)c(=S)[nH]c1=O)c1ccccc1` gave CSC inhib 29, T cruzi repl 1, PREPL inh 8, GRIN3A LBD mod 24*, Beta cell apopt -1 and CHOP inhibitor 19.
Screening COc1cc(CN2CCN(c3cc(C)ccc3C)CC2)ccc1O returned CSC inhib -5, T cruzi repl -7, PREPL inh -63, GRIN3A LBD mod 0, Beta cell apopt 108* and CHOP inhibitor -11.
CCOC(=O)c1c(-n2c(C)cc(/C=C3\C(=O)NC(=O)N(C)C3=O)c2C)sc2c1CCCC2 was read as CSC inhib 6, T cruzi repl 14, PREPL inh 6, GRIN3A LBD mod 0, Beta cell apopt -7 and CHOP inhibitor 77*.
COC(=O)C1=C(c2ccc(OCc3ccccc3)cc2)C[C@@H]2CC[C@H]1N2C(=O)NCc1ccc([N+](=O)[O-])cc1 was read as CSC inhib 21, PREPL inh 1, GRIN3A LBD mod -1 and Beta cell apopt 21.
`C=C(C)C(Cc1c(OC)ccc(C(=O)/C=C/c2ccc(O)cc2)c1O)OO` (stereo not given) gave PREPL inh 13 and GRIN3A LBD mod 24*.
Screening CCCCCCn1c(=O)c(C(=O)Nc2ncccc2C)c(O)c2ccccc21 returned CSC inhib 6, T cruzi repl 8, PREPL inh -10, GRIN3A LBD mod -4 and Beta cell apopt 82*.
`CC1CCC/C=C/C2CC(O)CC2C(O)/C=C/C(=O)O1` (stereo not given) gave CSC inhib 131*, T cruzi repl 40, PREPL inh 0, GRIN3A LBD mod -2, Beta cell apopt 99* and CHOP inhibitor 14.
Cc1ccc(OCC(=O)N2CCN(C3CCC(c4ccccc4)CC3)CC2)cc1 (stereo not given) was read as CSC inhib 44, T cruzi repl 41, PREPL inh 5, GRIN3A LBD mod 2, Beta cell apopt -4 and CHOP inhibitor 93*.
COc1cc2c(cc1OC)C1[C@H]3C(=CC[C@H]1OC2O)CCN3C (stereo not given in full) was read as CSC inhib 11, PREPL inh 17, GRIN3A LBD mod -4 and Beta cell apopt 0.
Screening O=C1NC(=S)N(C2CC2)C(=O)/C1=C/c1ccc2c(c1)CCN2CCCCl returned CSC inhib 21, T cruzi repl 0, PREPL inh 2, GRIN3A LBD mod -10, Beta cell apopt -9 and CHOP inhibitor -34.
COc1ccc(-c2csc(NC(=O)COC(=O)Cc3ccccc3)n2)cc1OC was read as CSC inhib -4, T cruzi repl -7, PREPL inh 3, Beta cell apopt -2 and CHOP inhibitor 15.
COc1ccc(C(=O)C2CCCN(C3CSCCSC3)C2)c(C)c1 (stereo not given) was read as CSC inhib 35, T cruzi repl 8, PREPL inh 0, GRIN3A LBD mod 1, Beta cell apopt -11 and CHOP inhibitor 26.
O=C(Cc1ccc(Cl)c(Cl)c1)N1CCCCC1CN1CCCC1 (stereo not given) was read as CHOP inhibitor 5.
Screening N=Cc1c(O)n(-c2ccccc2)c(=O)n(-c2ccccc2)c1=O returned CSC inhib 2, T cruzi repl -16, PREPL inh -9, GRIN3A LBD mod 0, Beta cell apopt -8 and CHOP inhibitor 9.
For Cc1[nH]c2ccccc2c1C(=O)CN1CC=C(c2ccccc2)CC1 the results were CSC inhib -10, T cruzi repl 97*, PREPL inh -41, GRIN3A LBD mod -2, Beta cell apopt 0 and CHOP inhibitor -16.
`NC(Cn1oc(=O)[nH]c1=O)C(=O)O` (stereo not given) gave CHOP inhibitor -1.
CN1CCN(c2ccc(S(C)(=O)=O)cc2[N+](=O)[O-])CC1 was read as CSC inhib 10, T cruzi repl 6, PREPL inh 8, GRIN3A LBD mod -3, Beta cell apopt -3 and CHOP inhibitor -10.
For Cc1cccc(-n2c(=S)[nH]c3ccccc3c2=O)n1 the results were CSC inhib 1, T cruzi repl -11, PREPL inh 9, GRIN3A LBD mod -1, Beta cell apopt 0 and CHOP inhibitor 5.
`CC1(C)C(C(=O)N2CCN(c3ccc(Cl)cc3)CC2)C1(C)C` gave CSC inhib 0, T cruzi repl 13, PREPL inh 25, GRIN3A LBD mod 1 and Beta cell apopt 7.
`CC(=O)c1cccc(OCC(O)CN2CC=C(c3ccccc3)CC2)c1` (stereo not given) gave CSC inhib 1, T cruzi repl 16, PREPL inh 6, GRIN3A LBD mod 4, Beta cell apopt 3 and CHOP inhibitor -17.
For N[C@@H]1CCCC[C@H]1N.O=C(O)C(=O)O.[Pt] the results were CSC inhib 12, T cruzi repl -16, PREPL inh -2 and Beta cell apopt 87*.
